Measurements: ChEMBL document CHEMBL2346500, “Design and synthesis of dual-action inhibitors targeting histone deacetylases and 3-hydroxy-3-methylglutaryl coenzyme A reductase for cancer treatment” (J Med Chem, 2013)

Assays:
[1] = biological target: T1, 3-hydroxy-3-methylglutaryl-coenzyme A reductase (Homo sapiens, UniProt P04035); test: Inhibition of recombinant HMG-CoA reductase (unknown origin) after 10 mins by spectrophotometric analysis
T1 sequence (P04035 whole entry): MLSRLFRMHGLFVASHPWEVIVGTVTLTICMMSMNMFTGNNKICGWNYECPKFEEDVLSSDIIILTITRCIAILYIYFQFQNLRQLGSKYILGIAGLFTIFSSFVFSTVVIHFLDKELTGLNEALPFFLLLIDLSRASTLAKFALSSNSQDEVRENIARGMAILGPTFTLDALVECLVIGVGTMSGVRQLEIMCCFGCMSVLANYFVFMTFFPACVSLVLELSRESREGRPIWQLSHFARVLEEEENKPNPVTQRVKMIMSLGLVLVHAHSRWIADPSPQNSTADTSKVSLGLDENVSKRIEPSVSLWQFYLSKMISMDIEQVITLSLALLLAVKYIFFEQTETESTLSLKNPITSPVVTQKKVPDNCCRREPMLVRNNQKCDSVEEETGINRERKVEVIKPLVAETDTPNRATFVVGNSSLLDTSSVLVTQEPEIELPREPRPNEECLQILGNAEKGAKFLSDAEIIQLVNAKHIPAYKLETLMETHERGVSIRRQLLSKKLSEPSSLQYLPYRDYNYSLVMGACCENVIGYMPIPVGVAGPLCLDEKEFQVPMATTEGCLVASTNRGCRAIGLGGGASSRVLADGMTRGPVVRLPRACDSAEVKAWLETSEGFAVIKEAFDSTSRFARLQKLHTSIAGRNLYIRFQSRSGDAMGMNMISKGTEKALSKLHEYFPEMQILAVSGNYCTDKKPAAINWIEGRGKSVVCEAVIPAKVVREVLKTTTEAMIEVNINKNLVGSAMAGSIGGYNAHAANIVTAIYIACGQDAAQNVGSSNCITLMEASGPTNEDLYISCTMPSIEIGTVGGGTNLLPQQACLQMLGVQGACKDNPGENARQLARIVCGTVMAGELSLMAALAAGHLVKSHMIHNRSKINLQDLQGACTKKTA

[2] = biological target: T2, Protein deacetylase HDAC6 (Homo sapiens) (UniProt Q9UBN7); test: Inhibition of HDAC6 in human A549 cells assessed as increase in tubulin acetylation after 24 hrs by Western blotting analysis; assay type: cell-based
T2 sequence (whole entry): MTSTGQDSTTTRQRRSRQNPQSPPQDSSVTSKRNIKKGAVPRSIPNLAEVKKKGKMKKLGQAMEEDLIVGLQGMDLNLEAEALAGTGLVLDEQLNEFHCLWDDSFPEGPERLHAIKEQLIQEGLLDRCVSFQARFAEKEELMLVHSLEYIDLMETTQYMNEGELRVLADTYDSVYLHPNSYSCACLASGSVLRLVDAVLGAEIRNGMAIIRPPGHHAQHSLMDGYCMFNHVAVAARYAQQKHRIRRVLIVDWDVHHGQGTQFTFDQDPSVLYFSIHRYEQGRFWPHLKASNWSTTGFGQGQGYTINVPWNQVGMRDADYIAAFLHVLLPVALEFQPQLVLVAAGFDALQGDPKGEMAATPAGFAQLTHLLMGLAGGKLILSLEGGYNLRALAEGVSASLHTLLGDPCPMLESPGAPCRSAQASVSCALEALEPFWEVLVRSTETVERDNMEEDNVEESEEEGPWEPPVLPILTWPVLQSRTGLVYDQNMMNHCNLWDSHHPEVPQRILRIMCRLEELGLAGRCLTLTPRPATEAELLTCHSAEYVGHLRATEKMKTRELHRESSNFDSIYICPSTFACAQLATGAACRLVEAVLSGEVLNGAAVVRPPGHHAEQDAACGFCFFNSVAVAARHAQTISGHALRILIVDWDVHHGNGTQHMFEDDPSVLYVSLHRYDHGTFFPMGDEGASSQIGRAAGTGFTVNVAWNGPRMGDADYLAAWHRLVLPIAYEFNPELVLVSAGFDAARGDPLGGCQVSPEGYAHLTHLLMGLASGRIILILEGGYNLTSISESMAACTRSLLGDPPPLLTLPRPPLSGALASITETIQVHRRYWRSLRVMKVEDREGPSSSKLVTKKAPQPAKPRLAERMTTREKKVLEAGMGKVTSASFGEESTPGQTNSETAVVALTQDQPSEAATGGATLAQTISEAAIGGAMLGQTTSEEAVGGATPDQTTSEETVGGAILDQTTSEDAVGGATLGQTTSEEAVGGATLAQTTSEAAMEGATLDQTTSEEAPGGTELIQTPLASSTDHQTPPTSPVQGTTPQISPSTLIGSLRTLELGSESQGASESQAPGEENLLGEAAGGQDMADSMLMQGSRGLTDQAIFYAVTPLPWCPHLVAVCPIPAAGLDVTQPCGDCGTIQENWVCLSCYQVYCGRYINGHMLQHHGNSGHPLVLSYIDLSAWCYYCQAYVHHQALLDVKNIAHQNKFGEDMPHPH
In short: (§1)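 A549 cells (DMEM, 10% FBS, penicillin/streptomycin, 5% CO2) exposed to compounds at indicated doses for 24 h. Cells lysed on ice, total lysates run on SDS–PAGE and immunoblotted with antibodies to acetyl-histone H3, acetyl-tubulin and actin. Loading normalised to β-actin.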

[3] = biological target: Histone deacetylase (Homo sapiens) (UniProt Q13547+O15379+Q9UBN7+Q92769+Q9UQL6+Q8WUI4+Q9BY41+Q96DB2+P56524+Q9UKV0+Q969S8); test: Inhibition of class 1 HDAC in human A549 cells assessed as increase in histone acetylation after 24 hrs by Western blotting analysis; assay type: cell-based; in short: as §1
[4] = biological target: T3, Protein deacetylase HDAC6 (Homo sapiens, UniProt Q9UBN7); test: Inhibition of recombinant HDAC6 (unknown origin) after 10 mins by fluorimetric analysis
T3 sequence (Q9UBN7 whole entry): T2 sequence (whole entry)

Histone deacetylase 2 = Histone deacetylase 2 (Homo sapiens, UniProt Q92769); test: Inhibition of recombinant HDAC2 (unknown origin) after 10 mins by fluorimetric analysis
Histone deacetylase 1 = Histone deacetylase 1 (Homo sapiens, UniProt Q13547); test: Inhibition of recombinant HDAC1 (unknown origin) after 10 mins by fluorimetric analysis
A549 [5] = test: Selectivity index, ratio of IC50 for human HS68 cells to IC50 for human A549 cells; assay type: functional
A549 [6] = test: Selectivity index, ratio of IC50 for mouse MEF cells to IC50 for human A549 cells; assay type: functional
Hs68 = test: Cytotoxicity against human HS68 cells after 72 hrs by MTT assay; assay type: ADME, cell-based; conditions: Hs68, 72 h
MEF = test: Cytotoxicity against mouse MEF cells after 72 hrs by MTT assay; assay type: ADME, cell-based
[7] = biological target: T1, 3-hydroxy-3-methylglutaryl-coenzyme A reductase; test: Inhibition of HMG-CoA reductase in human A549 cells after 5 mins by spectrophotometric analysis
A549 [8] = test: Cytotoxicity against human A549 cells after 72 hrs by MTT assay; assay type: functional, cell-based; conditions: A549, 72 h

Sequence of Histone deacetylase 2 (Q92769 whole entry): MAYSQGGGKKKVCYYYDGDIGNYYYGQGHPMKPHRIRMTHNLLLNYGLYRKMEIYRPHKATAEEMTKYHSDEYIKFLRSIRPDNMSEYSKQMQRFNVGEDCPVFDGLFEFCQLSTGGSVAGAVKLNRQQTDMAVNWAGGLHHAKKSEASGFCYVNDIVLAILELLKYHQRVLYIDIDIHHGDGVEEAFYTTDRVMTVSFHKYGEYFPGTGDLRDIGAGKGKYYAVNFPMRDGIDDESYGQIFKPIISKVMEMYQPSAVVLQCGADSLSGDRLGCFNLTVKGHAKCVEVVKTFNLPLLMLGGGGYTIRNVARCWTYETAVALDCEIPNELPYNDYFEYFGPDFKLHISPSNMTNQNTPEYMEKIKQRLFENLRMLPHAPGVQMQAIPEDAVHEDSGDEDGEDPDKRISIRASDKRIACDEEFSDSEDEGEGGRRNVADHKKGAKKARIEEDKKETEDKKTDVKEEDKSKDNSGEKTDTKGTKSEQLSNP
Sequence of Histone deacetylase 1 (Q13547 whole entry): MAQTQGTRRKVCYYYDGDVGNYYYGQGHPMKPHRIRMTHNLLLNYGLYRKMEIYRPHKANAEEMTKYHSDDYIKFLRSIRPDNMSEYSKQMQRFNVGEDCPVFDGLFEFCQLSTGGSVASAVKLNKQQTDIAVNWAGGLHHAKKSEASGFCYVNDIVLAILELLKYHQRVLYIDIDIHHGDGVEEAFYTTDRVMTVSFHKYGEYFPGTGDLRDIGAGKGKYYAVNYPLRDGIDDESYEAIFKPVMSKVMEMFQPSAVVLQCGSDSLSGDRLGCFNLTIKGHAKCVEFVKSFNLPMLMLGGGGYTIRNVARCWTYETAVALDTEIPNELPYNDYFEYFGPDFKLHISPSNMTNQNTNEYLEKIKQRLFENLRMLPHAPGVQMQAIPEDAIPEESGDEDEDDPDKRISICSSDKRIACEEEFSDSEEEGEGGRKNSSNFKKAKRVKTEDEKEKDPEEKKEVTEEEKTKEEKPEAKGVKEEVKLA

| Compound | IC50 [1] | inhibition [2] | inhibition [3] | IC50 [4] | IC50 (Histone deacetylase 2) | IC50 (Histone deacetylase 1) | Ratio IC50 (A549 [5]) | Ratio IC50 (A549 [6]) | IC50 (Hs68) | IC50 (MEF) | IC50 [7] | IC50 (A549 [8]) |
| --- | --- | --- | --- | --- | --- | --- | --- | --- | --- | --- | --- | --- |
| O=C(CCCCCCC(=O)Nc1ccccc1)NO [VORINOSTAT] | > 10 µM | – | – | – | – | – | – | – | – | – | – | – |
| C[C@H]1C=C2C=C[C@H](C)[C@H](CC[C@@H]3C[C@@H](O[Si](C)(C)C(C)(C)C)CC(=O)O3)[C@H]2[C@@H](OC(=O)NCc2ccc(-c3cn(CCCCCCC(=O)NO)nn3)cc2)C1 | – | Dose-dependent effect | Dose-dependent effect | 0.034 µM | 0.882 µM | 0.125 µM | – | – | – | – | – | – |
| CC[C@H](C)C(=O)O[C@H]1C[C@@H](C)C=C2C=C[C@H](C)[C@H](CC[C@@H](O)C[C@@H](O)CC(=O)NO)[C@H]21 | 0.0168 µM | Dose-dependent effect | Dose-dependent effect | 0.051 µM | 0.468 µM | 0.0648 µM | >5.6 | >5.6 | > 100 µM | > 100 µM | 15.9 µM | – |
| CC(C)c1c(C(=O)Nc2ccccc2)c(-c2ccccc2)c(-c2ccc(F)cc2)n1CC[C@@H](O)C[C@@H](O)CC(=O)O [ATORVASTATIN] | – | – | – | – | – | – | – | – | – | 30.7 µM | – | – |
| C[C@H]1C=C2C=C[C@H](C)[C@H](CC[C@@H]3C[C@@H](O[Si](C)(C)C(C)(C)C)CC(=O)O3)[C@H]2[C@@H](OC(=O)NCCCCCCC(=O)NO)C1 | – | – | – | 0.14 µM | 0.658 µM | 0.122 µM | – | – | – | – | – | – |
| CC(C)c1c(C(=O)Nc2ccccc2)c(-c2ccccc2)c(-c2ccc(F)cc2)n1CC[C@@H](O)C[C@@H](O)CC(=O)NO | 0.0123 µM | Dose-dependent effect | Dose-dependent effect | 0.0866 µM | – | 0.123 µM | >5.7 | >5.7 | > 100 µM | > 100 µM | 5.7 µM | – |
| CCC(C)(C)C(=O)O[C@H]1C[C@@H](C)C=C2C=C[C@H](C)[C@H](CC[C@@H]3C[C@@H](O)CC(=O)O3)[C@H]21 [SIMVASTATIN] | – | – | – | – | – | – | 1.6 | 2.3 | 26.4 µM | 36.7 µM | – | 16.3 µM |
| CC(C)c1nc(N(C)S(C)(=O)=O)nc(-c2ccc(F)cc2)c1/C=C/[C@@H](O)C[C@@H](O)CC(=O)NO | – | Dose-dependent effect | Dose-dependent effect | – | – | – | – | – | – | – | 14.9 µM | – |
| C[C@H]1C=C2C=C[C@H](C)[C@H](CC[C@@H]3C[C@@H](O[Si](C)(C)C(C)(C)C)CC(=O)O3)[C@H]2[C@@H](OC(=O)Nc2ccc(-c3cn(CCCCCCC(=O)NO)nn3)cc2)C1 | – | Dose-dependent effect | Dose-dependent effect | 0.127 µM | 0.463 µM | 0.159 µM | – | – | – | – | – | – |
| CCC(C)(C)C(=O)O[C@H]1C[C@@H](C)C=C2C=C[C@H](C)[C@H](CC[C@@H](O)C[C@@H](O)CC(=O)NO)[C@H]21 | 0.0131 µM | Dose-dependent effect | Dose-dependent effect | 0.0695 µM | 0.414 µM | 0.0634 µM | >5 | >5 | > 100 µM | > 100 µM | 7.9 µM | – |
| CC[C@H](C)C(=O)O[C@H]1C[C@@H](C)C=C2C=C[C@H](C)[C@H](CC[C@@H]3C[C@@H](O)CC(=O)O3)[C@H]21 [LOVASTATIN] | – | – | – | – | – | – | – | – | 23.2 µM | 35 µM | – | – |
